In ChEMBL document CHEMBL1126044, “Affinity of human growth hormone-releasing factor (1-29)NH2 analogues for GRF binding sites in rat adenopituitary” (J Med Chem, 1992):
pIC50: −log10 of the molar value. Square brackets hold non-standard residues; d marks the D form. Peptide text beside a SMILES is read from it. Aoc = NCCCCCCCC(=O)O

Molecular target: T1, Growth hormone-releasing hormone receptor (Rattus norvegicus) (UniProt Q02644)
T1 sequence (whole entry): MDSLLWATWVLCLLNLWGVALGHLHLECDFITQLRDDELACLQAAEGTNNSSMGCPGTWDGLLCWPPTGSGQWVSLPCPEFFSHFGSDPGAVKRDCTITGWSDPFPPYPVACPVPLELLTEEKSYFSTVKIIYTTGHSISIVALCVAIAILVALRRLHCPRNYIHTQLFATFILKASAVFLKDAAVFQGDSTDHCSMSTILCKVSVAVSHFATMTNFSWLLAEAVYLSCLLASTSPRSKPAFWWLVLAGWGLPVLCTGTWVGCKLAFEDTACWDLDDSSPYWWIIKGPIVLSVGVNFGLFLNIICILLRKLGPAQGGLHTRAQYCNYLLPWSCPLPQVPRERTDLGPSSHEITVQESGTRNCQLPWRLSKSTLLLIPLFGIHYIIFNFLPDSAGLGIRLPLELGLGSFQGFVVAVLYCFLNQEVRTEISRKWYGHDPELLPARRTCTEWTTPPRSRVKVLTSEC
Experiment: Relative affinity compared to hGRF(1-29)NH2
Format: functional
Outline: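 Radioligand competition in rat anterior pituitary homogenate using [125I-Tyr10]hGRF(1-44)NH2 at 35–50 pM and peptides at 0–1000 nM, 60 min at 23 °C. Relative affinity is the binding IC50 expressed as a percentage relative to hGRF(1-29)NH2.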

| Activity [%] | Molecule |
| --- | --- |
| 41 | CC[C@H](C)[C@H](NC(=O)[C@H](C)NC(=O)[C@H](CC(=O)O)NC(=O)[C@H](C)NC(=O)[C@H](Cc1ccc(O)cc1)NC(=O)CCCN)C(=O)N[C@@H](Cc1ccccc1)C(=O)N[C@H](C(=O)N[C@@H](CC(N)=O)C(=O)N[C@@H](CO)C(=O)N[C@@H](Cc1ccc(O)cc1)C(=O)N[C@@H](CCCN=C(N)N)C(=O)N[C@@H](CCCCN)C(=O)N[C@H](C(=O)N[C@@H](CC(C)C)C(=O)NCC(=O)N[C@@H](CCC(N)=O)C(=O)N[C@@H](CC(C)C)C(=O)N[C@@H](CO)C(=O)N[C@@H](C)C(=O)N[C@@H](CCCN=C(N)N)C(=O)N[C@@H](CCCCN)C(=O)N[C@@H](CC(C)C)C(=O)N[C@@H](CC(C)C)C(=O)N[C@@H](CCC(N)=O)C(=O)N[C@@H](CC(=O)O)C(=O)N[C@H](C(=O)N[C@@H](CCSC)C(=O)N[C@@H](CO)C(=O)N[C@@H](CCCN=C(N)N)C(N)=O)[C@@H](C)CC)C(C)C)[C@@H](C)O |
| 85 | CC[C@H](C)[C@H](NC(=O)[C@H](C)NC(=O)[C@H](CC(=O)O)NC(=O)[C@H](C)NC(=O)[C@H](Cc1ccc(O)cc1)NC(=O)CCCCCN)C(=O)N[C@@H](Cc1ccccc1)C(=O)N[C@H](C(=O)N[C@@H](CC(N)=O)C(=O)N[C@@H](CO)C(=O)N[C@@H](Cc1ccc(O)cc1)C(=O)N[C@@H](CCCN=C(N)N)C(=O)N[C@@H](CCCCN)C(=O)N[C@H](C(=O)N[C@@H](CC(C)C)C(=O)NCC(=O)N[C@@H](CCC(N)=O)C(=O)N[C@@H](CC(C)C)C(=O)N[C@@H](CO)C(=O)N[C@@H](C)C(=O)N[C@@H](CCCN=C(N)N)C(=O)N[C@@H](CCCCN)C(=O)N[C@@H](CC(C)C)C(=O)N[C@@H](CC(C)C)C(=O)N[C@@H](CCC(N)=O)C(=O)N[C@@H](CC(=O)O)C(=O)N[C@H](C(=O)N[C@@H](CCSC)C(=O)N[C@@H](CO)C(=O)N[C@@H](CCCN=C(N)N)C(N)=O)[C@@H](C)CC)C(C)C)[C@@H](C)O |

Molecular target: T2, Growth hormone-releasing hormone receptor (Rattus norvegicus, UniProt Q02644)
T2 sequence (Q02644 whole entry): T1 sequence (whole entry)
Experiment: Compound was tested to Inhibit [125I]-Growth hormone-releasing factor in rat adenopituitary homogenates
Outline: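 Anterior pituitaries from 2-month-old male Sprague-Dawley rats homogenized in ice-cold 50 mM Tris-HCl pH 7.4 with 5 mM MgCl2, 5 mM EDTA. Homogenate (70–75 µg protein) incubated with 35–50 pM [125I-Tyr10]hGRF(1-44)NH2 and peptide at 0–1000 nM in Tris-HCl buffer pH 7.4 with 5 mM EDTA, 5 mM MgCl2, 0.42% BSA, 60 min at 23 °C. Nonspecific binding defined with 2.4 µM rGRF(1-29)NH2. Bound fraction separated by centrifugation and gamma-counted. IC50 fitted with LIGAND. Mean ± SEM of three experiments, each in duplicate or triplicate.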

| Molecule | pIC50 |
| --- | --- |
| H-YADAIFTNSYRKVLGQLSARKLLDIMSR-NH2 | 7.34 |
| CC[C@H](C)[C@H](NC(=O)[C@H](C)NC(=O)[C@H](CC(=O)O)NC(=O)[C@H](C)NC(=O)[C@@H](N)Cc1ccc(O)cc1)C(=O)N[C@@H](Cc1ccccc1)C(=O)N[C@H](C(=O)N[C@@H](CC(N)=O)C(=O)N[C@@H](CO)C(=O)N[C@@H](Cc1ccc(O)cc1)C(=O)N[C@@H](CCCN=C(N)N)C(=O)N[C@@H](CCCCN)C(=O)NCCCCCCCC(=O)N[C@@H](CCC(N)=O)C(=O)N[C@@H](CC(C)C)C(=O)N[C@@H](CO)C(=O)N[C@@H](C)C(=O)N[C@@H](CCCN=C(N)N)C(=O)N[C@@H](CCCCN)C(=O)N[C@@H](CC(C)C)C(=O)N[C@@H](CC(C)C)C(=O)N[C@@H](CCC(N)=O)C(=O)N[C@@H](CC(=O)O)C(=O)N[C@H](C(=O)N[C@@H](CCSC)C(=O)N[C@@H](CO)C(=O)N[C@@H](CCCN=C(N)N)C(N)=O)[C@@H](C)CC)[C@@H](C)O (H-YADAIFTNSYRK[Aoc]QLSARKLLQDIMSR-NH2) | < 6.00 |
| CC[C@H](C)[C@H](NC(=O)[C@H](C)NC(=O)[C@H](CC(=O)O)NC(=O)[C@H](C)NC(=O)[C@@H](N)Cc1ccc(O)cc1)C(=O)N[C@@H](Cc1ccccc1)C(=O)N[C@H](C(=O)N[C@@H](CC(N)=O)C(=O)N[C@@H](CO)C(=O)N[C@@H](Cc1ccc(O)cc1)C(=O)N[C@@H](CCCNC(=N)N)C(=O)N[C@@H](CCCCN)C(=O)N[C@H](C(=O)N[C@@H](CC(C)C)C(=O)NCC(=O)N[C@@H](CCC(N)=O)C(=O)N[C@@H](CC(C)C)C(=O)N[C@@H](CO)C(=O)NCCCCCCCC(=O)N[C@@H](CC(C)C)C(=O)N[C@@H](CC(C)C)C(=O)N[C@@H](CCC(N)=O)C(=O)N[C@@H](CC(=O)O)C(=O)N[C@H](C(=O)N[C@@H](CCSC)C(=O)N[C@@H](CO)C(=O)N[C@@H](CCCNC(=N)N)C(N)=O)[C@@H](C)CC)C(C)C)[C@@H](C)O (H-YADAIFTNSYRKVLGQLS[Aoc]LLQDIMSR-NH2) | < 6.00 |
| H-ADAIFTSSYRRILGQLYARKLLHEIMNR-NH2 | 7.35 |
| CC[C@H](C)[C@H](NC(=O)[C@H](C)NC(=O)[C@H](CC(=O)O)NC(=O)[C@H](C)NC(=O)[C@@H](N)Cc1ccc(O)cc1)C(=O)N[C@@H](Cc1ccccc1)C(=O)N[C@H](C(=O)N[C@@H](CC(N)=O)C(=O)N[C@@H](CO)C(=O)N[C@@H](Cc1ccc(O)cc1)C(=O)N[C@@H](CCCNC(=N)N)C(=O)N[C@@H](CCCCN)C(=O)N[C@H](C(=O)N[C@@H](CC(C)C)C(=O)NCC(=O)NCCCCCCCC(=O)N[C@@H](C)C(=O)N[C@@H](CCCNC(=N)N)C(=O)N[C@@H](CCCCN)C(=O)N[C@@H](CC(C)C)C(=O)N[C@@H](CC(C)C)C(=O)N[C@@H](CCC(N)=O)C(=O)N[C@@H](CC(=O)O)C(=O)N[C@H](C(=O)N[C@@H](CCSC)C(=O)N[C@@H](CO)C(=O)N[C@@H](CCCNC(=N)N)C(N)=O)[C@@H](C)CC)C(C)C)[C@@H](C)O (H-YADAIFTNSYRKVLG[Aoc]ARKLLQDIMSR-NH2) | < 6.00 |
| H-YADAIFTSYRKVLGQLSARKLLQDIMSR-NH2 | 7.02 |
| H-YADAIFTNSYRKVLGQLSALLQDIMSR-NH2 | < 6.00 |
| H-ADAIFTNSYRKVLAQLSARKLLQDIMSR-NH2 | 6.42 |
| H-YADAIFTNSYRKVLGQLSARKLLQDIR-NH2 | 6.92 |
| H-YADAIFTNSYRKVLGQLSARLLQDIMSR-NH2 | < 6.00 |

Now from value to molecule:

| pIC50 | Molecule |
| --- | --- |
| 7.75 | CC[C@H](C)[C@H](NC(=O)[C@H](C)NC(=O)[C@H](CC(=O)O)NC(=O)[C@H](C)NC(=O)[C@H](Cc1ccc(O)cc1)NC(C)=O)C(=O)N[C@@H](Cc1ccccc1)C(=O)N[C@H](C(=O)N[C@@H](CC(N)=O)C(=O)N[C@@H](CO)C(=O)N[C@@H](Cc1ccc(O)cc1)C(=O)N[C@@H](CCCNC(=N)N)C(=O)N[C@@H](CCCCN)C(=O)N[C@H](C(=O)N[C@@H](CC(C)C)C(=O)NCC(=O)N[C@@H](CCC(N)=O)C(=O)N[C@@H](CC(C)C)C(=O)N[C@@H](CO)C(=O)N[C@@H](C)C(=O)N[C@@H](CCCNC(=N)N)C(=O)N[C@@H](CCCCN)C(=O)N[C@@H](CC(C)C)C(=O)N[C@@H](CC(C)C)C(=O)N[C@@H](CCC(N)=O)C(=O)N[C@@H](CC(=O)O)C(=O)N[C@H](C(=O)N[C@@H](CCSC)C(=O)N[C@@H](CO)C(=O)N[C@@H](CCCNC(=N)N)C(N)=O)[C@@H](C)CC)C(C)C)[C@@H](C)O |
| 7.77 | H-YADAIFTNSYRKVLGQLSARKLLQIMSR-NH2 |
| 7.86 | CC[C@H](C)[C@H](NC(=O)[C@H](C)NC(=O)[C@H](CC(=O)O)NC(=O)[C@H](C)NC(=O)[C@H](Cc1ccc(O)cc1)NC(=O)CCCN)C(=O)N[C@@H](Cc1ccccc1)C(=O)N[C@H](C(=O)N[C@@H](CC(N)=O)C(=O)N[C@@H](CO)C(=O)N[C@@H](Cc1ccc(O)cc1)C(=O)N[C@@H](CCCNC(=N)N)C(=O)N[C@@H](CCCCN)C(=O)N[C@H](C(=O)N[C@@H](CC(C)C)C(=O)NCC(=O)N[C@@H](CCC(N)=O)C(=O)N[C@@H](CC(C)C)C(=O)N[C@@H](CO)C(=O)N[C@@H](C)C(=O)N[C@@H](CCCNC(=N)N)C(=O)N[C@@H](CCCCN)C(=O)N[C@@H](CC(C)C)C(=O)N[C@@H](CC(C)C)C(=O)N[C@@H](CCC(N)=O)C(=O)N[C@@H](CC(=O)O)C(=O)N[C@H](C(=O)N[C@@H](CCSC)C(=O)N[C@@H](CO)C(=O)N[C@@H](CCCNC(=N)N)C(N)=O)[C@@H](C)CC)C(C)C)[C@@H](C)O |
| 8.02 | H-YADAIFTNSYRKVLGQLSARKLLQDISR-NH2 |
| 8.14 | H-YADAIFTNSYRKVLGQLSARKLLQDIMR-NH2 |
| 8.18 | CC[C@H](C)[C@H](NC(=O)[C@H](C)NC(=O)[C@H](CC(=O)O)NC(=O)[C@H](C)NC(=O)[C@H](Cc1ccc(O)cc1)NC(=O)CCCCCN)C(=O)N[C@@H](Cc1ccccc1)C(=O)N[C@H](C(=O)N[C@@H](CC(N)=O)C(=O)N[C@@H](CO)C(=O)N[C@@H](Cc1ccc(O)cc1)C(=O)N[C@@H](CCCNC(=N)N)C(=O)N[C@@H](CCCCN)C(=O)N[C@H](C(=O)N[C@@H](CC(C)C)C(=O)NCC(=O)N[C@@H](CCC(N)=O)C(=O)N[C@@H](CC(C)C)C(=O)N[C@@H](CO)C(=O)N[C@@H](C)C(=O)N[C@@H](CCCNC(=N)N)C(=O)N[C@@H](CCCCN)C(=O)N[C@@H](CC(C)C)C(=O)N[C@@H](CC(C)C)C(=O)N[C@@H](CCC(N)=O)C(=O)N[C@@H](CC(=O)O)C(=O)N[C@H](C(=O)N[C@@H](CCSC)C(=O)N[C@@H](CO)C(=O)N[C@@H](CCCNC(=N)N)C(N)=O)[C@@H](C)CC)C(C)C)[C@@H](C)O |
| 8.25 | CC[C@H](C)[C@H](NC(=O)[C@H](C)NC(=O)[C@H](CC(=O)O)NC(=O)[C@H](C)NC(=O)[C@@H](N)Cc1ccc(O)cc1)C(=O)N[C@@H](Cc1ccccc1)C(=O)N[C@H](C(=O)N[C@@H](CC(N)=O)C(=O)N[C@@H](CO)C(=O)N[C@@H](Cc1ccc(O)cc1)C(=O)N[C@@H](CCCNC(=N)N)C(=O)N[C@@H](CCCCN)C(=O)N[C@H](C(=O)N[C@@H](CC(C)C)C(=O)NCC(=O)N[C@@H](CCC(N)=O)C(=O)N[C@@H](CC(C)C)C(=O)N[C@@H](CO)C(=O)N[C@@H](C)C(=O)N[C@@H](CCCNC(=N)N)C(=O)N[C@@H](CCCCN)C(=O)N[C@@H](CC(C)C)C(=O)N[C@@H](CC(C)C)C(=O)N[C@@H](CCC(N)=O)C(=O)N[C@@H](CC(=O)O)C(=O)N[C@H](C(=O)N[C@@H](CCSC)C(=O)N[C@@H](CO)C(=O)N[C@@H](CCCNC(=N)N)C(N)=O)[C@@H](C)CC)C(C)C)[C@@H](C)O |
